ABHD5-PLIN5 inh – inhibitors of human ABHD5-perilipin-5 interaction; Q00G26+Q8WTS1; Split G. princeps luciferase complementation, luminescence, 4 h; 360,000 compounds, 0.78% hits; inhibition, % at 4 µM; AID 602281;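 active = inhibition above the mean inhibition across every tested compound plus 3 SD, cut at about 22% in these data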;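 also: 0% = DMSO only wells and the 100% control is not disclosed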
Target sequence (Q00G26 whole entry, looked up): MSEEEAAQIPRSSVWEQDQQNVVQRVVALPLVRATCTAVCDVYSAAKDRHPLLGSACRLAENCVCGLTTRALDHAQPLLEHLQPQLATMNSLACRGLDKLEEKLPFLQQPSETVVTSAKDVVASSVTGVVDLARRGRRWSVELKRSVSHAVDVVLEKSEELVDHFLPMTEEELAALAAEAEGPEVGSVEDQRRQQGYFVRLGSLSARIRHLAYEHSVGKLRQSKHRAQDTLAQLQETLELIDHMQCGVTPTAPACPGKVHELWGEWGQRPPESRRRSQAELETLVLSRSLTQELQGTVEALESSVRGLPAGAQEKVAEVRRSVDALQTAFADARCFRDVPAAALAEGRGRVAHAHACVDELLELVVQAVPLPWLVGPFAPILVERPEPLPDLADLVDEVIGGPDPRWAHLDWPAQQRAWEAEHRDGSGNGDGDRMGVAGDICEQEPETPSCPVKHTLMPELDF
Target sequence (Q8WTS1 whole entry, looked up): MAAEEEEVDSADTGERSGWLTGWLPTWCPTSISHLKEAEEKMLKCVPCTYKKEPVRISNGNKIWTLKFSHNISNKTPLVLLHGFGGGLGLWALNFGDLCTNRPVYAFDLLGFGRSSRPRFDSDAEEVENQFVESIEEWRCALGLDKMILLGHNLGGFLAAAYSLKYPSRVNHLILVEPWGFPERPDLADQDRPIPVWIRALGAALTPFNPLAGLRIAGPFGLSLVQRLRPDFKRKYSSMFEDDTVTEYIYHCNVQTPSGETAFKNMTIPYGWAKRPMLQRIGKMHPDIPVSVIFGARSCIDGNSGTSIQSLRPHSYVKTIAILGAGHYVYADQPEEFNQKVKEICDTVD
rCAG RNA binder – molecules binding r(CAG) RNA repeats. 370,000 compounds, 1.3% hits. AID 651821. inhibition, % at 3 µM. r(CAG) RNA repeat, TO-PRO-1 dye displacement fluorescence;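 active = inhibition above the plate cutoff, the mean of all test compounds on that plate plus 3 SD, cut at about 35% in these data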;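 also: 0% = DMSO alone and 100% = 100 µM mitoxantrone as full dye displacement; higher means more dye released from RNA so lower well fluorescence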
NadD block – NadD (S. aureus) enzyme inhibition; purified NadD enzyme, colorimetric absorbance read-out; inhibition, % at 20 µM; 360,000 compounds, 0.78% hits; in the data active = inhibition above about 26%
core dimer inh – blocks dimerization of HCV core protein | TR-FRET GST/Flag-core106 dimerization, 1536-well | inhibition, % at 5 µM | 300,000 compounds, 0.33% hits | AID 1899;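 active = inhibition above the mean of all tested compounds plus 3 SD, set per screening campaign, cut at about 45% in these data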
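test system = GST/Flag-tagged HCV core106 proteins | probe or stimulus = Eu donor and XL665 acceptor anti-tag antibodies | times = compound-protein-antibody incubation 4 h at 22.5 °C | signal = TR-FRET, excitation 340 nm, emission 617 and 671 nm | measure = percent inhibition of core106 dimerization signal | controls = wells lacking GST-core106 and wells with excess unlabelled core106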
Numbers without * were called inactive; x = not tested or not shown. Shown are actives, neighbours in structure and some others; about 2.6% of the full set was active somewhere.

SMILES	ABHD5-PLIN5 inh	rCAG RNA binder	NadD block	core dimer inh
CCOC(=O)c1c(-c2ccc(C)o2)csc1NC(=O)CSc1nncs1	46.5*	-2.5	3.2	12.6
CCCCCCCCNC(=O)C1CSCCS(=O)(=O)N1Cc1ccc(F)cc1 (centres undefined)	x	-1.3	x	x
O=[N+]([O-])c1ccc(/C([O-])=C(/C(=S)NCc2ccco2)[n+]2ccccc2)cc1	-3.9	10.4	12.3	52.1*
O=C1c2ccccc2-c2onc3c(N4CCN(CCO)CC4)cc(N4CCN(C(=O)c5ccco5)CC4)c1c23	21.4	6.9	23.9	-50.7
Cc1ccccc1NC(=O)N(C)[C@H]1C[C@H]2c3[nH]c4c(-c5ccccc5)cccc4c3CCN2C(=O)[C@H]1[C@H](C)O	x	5.7	x	x
COc1ccccc1/C=c1\sc2nc(-c3ccco3)nn2c1=O	2.0	x	15.7	57.3*
CCN(c1ccc(OC)cc1)S(=O)(=O)c1nnc(NC(=O)COc2ccc(C)cc2)s1	6.1	x	18.2	56.1*
Nc1nc(SCC(=O)N2N=C3/C(=C/c4ccco4)CCCC3C2c2ccco2)n[nH]1 (centres undefined)	8.2	18.2	25.1	52.2*
C=CCN1C(C(=O)OC)CN(Cc2cn(Cc3ccc(C)cc3)nn2)CCS1(=O)=O (centres undefined)	x	-0.8	x	x
COc1ccccc1Cc1c(C2CCCCC2)nc2c(C)cc(Br)cn12	x	7.8	x	x
N#CC1=C(N)N(c2ccc(F)cc2)C2=C(C1c1ccc(O)cc1)S(=O)(=O)CC2 (centres undefined)	-2.0	35.4*	7.9	x
Cc1cccc(NC(=O)C2CCN(S(=O)(=O)c3c(C)noc3/C=C/c3ccco3)CC2)n1	23.0*	19.4	16.4	8.1
Cc1nc(N)sc1-c1csc(Nc2cc(N(C)C)ccc2Cl)n1	-10.2	34.4	41.6*	x
CCCCS(=O)(=O)NC(=O)C1(C)CCN1C(=O)C/C=C/c1ccccc1 (centres undefined)	3.1	8.8	4.2	x
O=C(C#Cc1cccc([N+](=O)[O-])c1)c1ccccc1	30.0*	x	0.1	16.0
CC(C)(C)NC(=O)COC(=O)c1c2c(nc3ccccc13)CCC2	9.4	17.3	9.2	53.3*
O=C(NNC(=O)C1CCCCC1)c1ccco1	0.1	-2.2	-0.6	1.1
C[C@@H]1[C@@H](O)C[C@@]2(C[C@H](O)c3ccccc3O2)O[C@H]1c1ccccc1	x	0.5	x	x
COc1ccc(S(=O)(=O)Nc2ccccc2C(=O)NCc2ccco2)cc1Br	5.7	43.3*	15.0	31.9
CCCCOCC1CN(CCCC)S(=O)(=O)c2c(cccc2N2CCCC2)O1 (centres undefined)	x	0.0	x	x
CCOc1ccc(/C=c2\sc3nc(-c4ccco4)nn3c2=O)cc1OCC	-7.2	26.6	5.3	70.3*
COc1ccccc1CNc1nc(-c2cc(C)n(C)c2C)cs1	4.2	x	29.6*	x
COc1ccc(-c2c(C)oc3c(CN4CCCCC4C)c(O)ccc3c2=O)cc1 (centres undefined)	1.0	-1.4	3.6	-14.0
Cc1ccccc1NCC(=O)N/N=C/c1ccc([N+](=O)[O-])cc1	-0.8	1.9	-2.5	3.1
CCCCn1nnnc1C(c1ccccc1)N1CCN(c2cccc(C)c2C)CC1 (centres undefined)	-6.7	4.2	7.7	x
SMILES	ABHD5-PLIN5 inh	rCAG RNA binder	NadD block	core dimer inh
COc1ccccc1NC(=O)c1ccc(SCC(=O)NCc2ccccc2Cl)c([N+](=O)[O-])c1	-5.3	11.6	10.4	53.2*
CCSC1=N/C(=C\c2ccc3c(c2)OCO3)C(=O)S1	-7.4	5.1	0.2	5.8
COc1ccc(CS(=O)(=O)/C(Cl)=C(/Cl)C(=O)Nc2ccc(OC)nc2)cc1	41.0*	x	-2.8	8.4
O=C(c1[nH]c(C(F)(F)F)nc1-c1ccccc1)N1CCN(c2c(Cl)cncc2Cl)CC1	8.7	14.1	4.1	x
O=C(NCc1ccco1)c1c2c(nc3ccccc13)CCC2	19.9	20.3	13.2	91.3*
CCOC(=O)[C@@]12CCCC=C1N(CCc1ccc(Cl)cc1)C(=O)[C@H]2CC(=O)N1CCN(C(=O)c2ccco2)CC1	x	7.9	x	x
CCc1nc2ccc(C(=O)NCCN3CCCC3)cn2c1N(C)Cc1ccc(OC)cc1	3.4	7.0	2.7	x
CCN(CC(=O)Nc1ccc(OC)cc1)C(=O)Cc1cccs1	4.7	15.9	1.7	51.8*
Cc1ccc(C2C(C#N)=C(N)Oc3c2sc2ccccc32)o1 (centres undefined)	x	x	x	80.4*
Cc1ccc(S(=O)(=O)N(C(=O)c2ccncc2)c2ccc(OC(=O)c3ccncc3)c3ccccc23)c(C)c1	32.5*	x	14.0	-18.5
CC(=O)c1cc(NC(=O)c2ccccc2)c(=O)oc1C	8.9	2.9	-1.0	-0.2
Cc1ccccc1-n1c(=O)cc(N2CCCCCC2)[nH]c1=O	4.0	0.2	0.4	-6.8
Cc1oc(=O)c(NC(=O)c2ccccc2)cc1C(=O)c1ccccc1	22.7*	5.0	2.7	-1.1
FC(F)(F)c1cccc(N2CCN(C3=Nc4ccccc4Sc4ccccc43)CC2)c1	x	6.9	x	x
COc1ccc(CCn2c(C)ccc2C)cc1OC	x	x	x	47.4*
CCOc1ccc(NC(=O)C2CC(=O)N3CCCN=C3S2)cc1 (centres undefined)	-4.1	16.7	-3.7	50.0*
COc1cc2c(cc1OC)C1(NCC2)C(=O)Nc2ccccc21 (centres undefined)	-8.7	0.6	-0.2	0.9
O=C1C(Cc2ccccc2)Nc2ncnc(N3CCc4ccccc4C3)c2N1Cc1ccc(Cl)cc1 (centres undefined)	2.1	x	63.0*	25.0
OC1CCCN(Cc2cccc3ccccc23)C1 (centres undefined)	0.9	3.0	7.2	-0.3
Cc1ccc(-n2c(C)cc(-c3csc(N)n3)c2C)cc1	0.7	16.8	30.4*	43.0
Cc1ccc(-c2csc(N)n2)cc1	8.8	4.8	0.4	x
CCCCOC(=O)Nc1ccc(C(=O)OC)cc1	-2.7	3.1	-2.7	-0.7
CCCCCCCCCCCCCCCC[N+](C)(C)CCN(Cc1ccc(OC)cc1)c1ncccn1	17.7	x	74.6*	-17.4
CCOC(=O)c1ccc(NC2=CC(=O)C(=O)c3ccccc32)cc1	-6.4	26.9	46.6*	24.6
Cc1c(CCC(=O)O)c(=O)oc2cc3occ(-c4ccc(Cl)cc4)c3cc12	11.5	59.4*	4.9	20.8
CCOC(=O)C1CCN(Cc2ccc(OC)c(C)c2OC)CC1	3.8	-4.5	0.5	-0.8
Cc1ccc(S(=O)(=O)N2[C@H](CC(=O)c3ccccc3)OC[C@@H]2C(C)C)cc1	-10.4	0.6	x	x
Clc1ccc([C@H]2OC[C@@]3(CNCC4CC4)CS[C@H](c4ccc(Cl)cc4)N23)cc1	x	1.5	x	x
N#Cc1ccc(CSc2nnc(NC(=O)C3CC(=O)N(c4ccc5c(c4)OCCO5)C3)s2)cc1 (centres undefined)	-6.3	x	-1.5	64.3*
O=C(/C=C/c1ccc(N2CCCCC2)c([N+](=O)[O-])c1)c1ccc(O)cc1	22.4*	20.5	5.9	6.1
